Columns and labels:
Format in all cases: functional
[1] = species: Mus musculus; test: Percentage increase of locomotor activity in mice
[2] = species: Mus musculus; test: Peroral dose required to reduce by 50% the score of excitatory behavior induced by intrathecal injection of ferrous chloride in mice; settings: central, read-out: ID50 (the source's name)
How it was run: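 Male Slc:ICR mice, 5 weeks old, 10 per dose. Compound given orally 30 min before intrathecal 5 μL of 50 mM FeCl2 in saline (between L6 and S1). Vehicle was water, or 0.5% gum arabic suspension. Behaviour scored 0–5 (biting to death) from 15 min to 1 h. ID50 from three or four doses, relative to vehicle score.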

[3] = system: Mus musculus; test: Locomotor activity was measured in mice after 1 hour administration of methamphetamine; design: unit not given here
[4] = species: Rattus norvegicus; test: Inhibition of lipid peroxidation by rat liver microsomes; design: concentration or dose not given beside the values; settings: dose or concentration not given here
How it was run: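 Rat liver microsomes (S-9), 0.3 mg protein in 40 mM Tris-malate pH 7.4. Peroxidation started with a 1:1 mix of FeCl2 (0.25 mM) and NADPH (3 mM), then 1 h at 37 °C. Compound in DMSO added before incubation, tested up to 1 μM final. Thiobarbituric acid method read-out. Activity relative to DMSO vehicle; IC50 from four concentrations by nonlinear regression, otherwise % inhibition at 1 μM.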

[5] = system: Mus musculus; test: Percentage increase of locomotor activity in mice at dose of 0.1 mg/kg dihydrochloride (10 mice were used)
How it was run: (§1)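 Male ICR mice, 5 weeks, 25–35 g, acclimated 90 min. (S)- or (R)-dihydrochloride given ip in 5% gum arabic. Methamphetamine 1 mg/kg ip in saline given 30 min later. Locomotor activity recorded afterwards and expressed relative to saline–methamphetamine controls; two-tailed Student's t-test.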

[6] = system: Mus musculus; test: Percentage increase of locomotor activity in mice at dose of 0.3 mg/kg dihydrochloride (9 mice were used); how it was run: as §1
[7] = system: Mus musculus; test: Percentage increase of locomotor activity in mice at dose of 1 mg/kg apomorphine (11 mice were used)
How it was run: (§2)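 Male ICR mice, 5 weeks. Dihydrochloride given ip 30 min before apomorphine 1 mg/kg sc, the hypermotility inducer used in place of methamphetamine. Spontaneous motor activity monitored afterwards; two-tailed Student's t-test.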

[8] = system: Mus musculus; test: Percentage increase of locomotor activity in mice at dose of 1 mg/kg dihydrochloride (9 mice were used)
[9] = system: Mus musculus; test: Locomotor activity was measured for 1 hour after administration of 0.1 mg/kg dihydrochloride in mice (10 mice were used); how it was run: as §1
[10] = system: Mus musculus; test: Locomotor activity was measured for 1 hour after administration of 0.3 mg/kg dihydrochloride in mice (9 mice were used); how it was run: as §1
[11] = system: Mus musculus; test: Locomotor activity was measured for 1 hour after administration of 1 mg/kg apomorphine in mice (11 mice were used); how it was run: as §2
[12] = system: Mus musculus; test: Locomotor activity was measured for 1 hour after administration of 1 mg/kg dihydrochloride in mice (9 mice were used); how it was run: as §1
[13] = system: Mus musculus; test: Percentage increase of locomotor activity in mice at a dose of 1 mg/kg dihydrochloride (15 mice were used); how it was run: as §1
[14] = system: Mus musculus; test: Percentage increase of locomotor activity in mice at a dose of 10 mg/kg dihydrochloride (16 mice were used); how it was run: as §1
[15] = system: Mus musculus; test: Percentage increase of locomotor activity in mice at a dose of 3 mg/kg dihydrochloride (13 mice were used); how it was run: as §1
[16] = system: Mus musculus; test: Locomotor activity was measured for 1 hour after administration of 1 mg/kg of dihydrchloride in mice (15 mice were used); how it was run: as §1
[17] = system: Mus musculus; test: Locomotor activity was measured for 1 hour after administration of 10 mg/kg of dihydrchloride in mice (16 mice were used); how it was run: as §1
[18] = system: Mus musculus; test: Locomotor activity was measured for 1 hour after administration of 3 mg/kg of dihydrchloride in mice (13 mice were used); how it was run: as §1

**Q.** Which results are given for `Cc1c(C)c2c(c(C)c1N)CC(C)(CN1CCCCC1)O2` (centres undefined)?
**A.** Increase [1]: 93.7%; ED50 [2]: 11.7 mg/kg; Locomotor activity [3]: 2960; inhibition [4]: 18%

**Q.** How did the Increase [1] turn out when `Cc1c(C)c2c(c(C)c1N)C(c1cccnc1)C(C)(C)O2` (centres undefined) was run?
**A.** Its Increase is 52.1%.

**Q.** What about the ED50 [2] of the same compound?
**A.** The ED50 was 32.1 mg/kg.

**Q.** What about the Locomotor activity [3] of the same compound?
**A.** The Locomotor activity was 1488.

**Q.** What about the inhibition [4] of the same compound?
**A.** The inhibition was 22%.

**Q.** `Cc1c(C)c2c(c(C)c1N)C[C@@](C)(CN1CCC(c3ccccc3)CC1)O2` was tested. Which ED50 [2] did it give?
**A.** The ED50 was 10.8 mg/kg.

**Q.** What about the Increase [5] of the same compound?
**A.** Its Increase is 113.2%.

**Q.** And the Increase [6]?
**A.** Its Increase is 54.4%.

**Q.** What about the Increase [7] of the same compound?
**A.** The Increase was 124.5%.

**Q.** What about the Increase [8] of the same compound?
**A.** The Increase was 35.1%.

**Q.** What about the Locomotor activity [9] of the same compound?
**A.** The Locomotor activity was 2103.

**Q.** And the Locomotor activity [10]?
**A.** Its Locomotor activity is 1102.

**Q.** And the Locomotor activity [11]?
**A.** Its Locomotor activity is 841.

**Q.** What about the Locomotor activity [12] of the same compound?
**A.** The Locomotor activity was 773.

**Q.** What does the source list for `Cc1c(C)c2c(c(C)c1N)CC(C)(CSc1nccn1C)O2` (centres undefined)?
**A.** Increase [1]: 104.2%; ED50 [2]: 37.1 mg/kg; Locomotor activity [3]: 2228; inhibition [4]: 11%

**Q.** What does the source list for `Cc1c(C)c2c(c(C)c1N)CC(C)(CCN1CCCCC1)O2` (centres undefined)?
**A.** Increase [1]: 206.5%; ED50 [2]: 18.4 mg/kg; Locomotor activity [3]: <3549; inhibition [4]: 8%

**Q.** Which results are given for `Cc1c(C)c2c(c(C)c1N)C[C@](C)(CN1CCC(c3ccccc3)CC1)O2`?
**A.** ED50 [2]: 11.6 mg/kg; Increase [13]: 129%; Increase [14]: 67.7%; Increase [15]: 169%; Locomotor activity [16]: 1472; Locomotor activity [17]: 889; Locomotor activity [18]: 1852

**Q.** For `Cc1c(C)c2c(c(C)c1N)CC(C)(Cn1ccnc1)O2` (centres undefined), which Increase [1] is on record?
**A.** The Increase was 155.1%.

**Q.** And the ED50 [2]?
**A.** Its ED50 is 25 mg/kg.

**Q.** And the Locomotor activity [3]?
**A.** The Locomotor activity was 3950.

**Q.** What about the inhibition [4] of the same compound?
**A.** Its inhibition is 6%.

**Q.** For `CNc1c(C)c(C)c2c(c1C)CC(C)(C)O2`, which Increase [1] is on record?
**A.** Its Increase is 84.7%.

**Q.** What about the ED50 [2] of the same compound?
**A.** The ED50 was 16.6 mg/kg.

**Q.** What about the Locomotor activity [3] of the same compound?
**A.** Its Locomotor activity is 1229.

**Q.** What about the inhibition [4] of the same compound?
**A.** The inhibition was 18%.

**Q.** Which results are given for `Cc1c(C)c2c(c(C)c1N)CC(C)(CN1CCN(C)CC1)O2` (centres undefined)?
**A.** Increase [1]: 181.1%; ED50 [2]: 25.3 mg/kg; Locomotor activity [3]: 3154; inhibition [4]: 10%
